{
  "source": "paper PMC2896288",
  "about": "(Journal of molecular biology, 2010)",
  "molecules": {"B1": {"name": "human Bcl-w (residues 1-164), c-myc tagged, Q92843 1-164 (domain or fragment)", "chain": "MATPASAPDTRALVADFVGYKLRQKGYVCGAGPGEGPAADPLHQAMRAAGDEFETRFRRTFSDLAAQLHVTPGSAQQRFTQVSDELFQGGPNWGRLVAFFVFGAALCAESVNKEMEPLVGQVQEWMVAYLETQLADWIHSSGGWAEFTALYGDGALEEARRLRE"}},
  "key": {"[1]": {"molecular_target": "human Bcl-xL (residues 1-209) (Homo sapiens, UniProt Q07817)", "sequence (Q07817 1-209)": "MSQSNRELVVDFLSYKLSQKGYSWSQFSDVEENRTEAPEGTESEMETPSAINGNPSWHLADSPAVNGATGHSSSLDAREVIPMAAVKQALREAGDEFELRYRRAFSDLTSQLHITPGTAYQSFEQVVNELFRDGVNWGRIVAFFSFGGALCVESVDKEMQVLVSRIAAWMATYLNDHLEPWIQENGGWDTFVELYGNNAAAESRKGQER", "assay": "Fluorescence polarization competition binding assay, Bcl-xL", "conditions": "FP competition binding assay"}, "[2]": {"molecular_target": "human Mcl-1 (residues 172-327) (Homo sapiens, UniProt Q07820)", "sequence (Q07820 172-327)": "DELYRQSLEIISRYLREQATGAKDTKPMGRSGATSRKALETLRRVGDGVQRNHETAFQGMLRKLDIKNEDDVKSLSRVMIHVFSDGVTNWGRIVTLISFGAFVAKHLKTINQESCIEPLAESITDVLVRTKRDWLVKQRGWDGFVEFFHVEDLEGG", "assay": "Fluorescence polarization competition binding assay, Mcl-1", "conditions": "FP competition binding assay", "procedure,_shortened": "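c-myc-tagged human Mcl-1 (172-327) from E. coli BL21(DE3), TEV-cleaved from MBP, at 50 nM. Serially diluted unlabelled 23-residue peptides are premixed with Mcl-1 first. FITC-Bim-BH3 (10 nM) is then added and mixed overnight at 37 °C, returned to room temperature and anisotropy read. Buffer: phosphate, pH 7.8. Ki from complete competitive binding model fitting five parameters, Bim Kd fixed 1 nM; unlabelled Bim-BH3 reference; ≥2 experiments, SD.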"}, "[3]": {"molecular_target": "human Mcl-1 (residues 172-327), c-myc tagged (human) (UniProt Q07820)", "sequence (Q07820 172-327)": "as above", "assay": "fluorescence polarisation"}, "[4]": {"molecular_target": "human Bcl-xL (residues 1-209), c-myc tagged (human) (UniProt Q07817)", "sequence (Q07817 1-209)": "as the sequence (Q07817 1-209) above", "assay": "fluorescence polarisation"}, "[5]": {"molecular_target": "Bcl-xL (Homo sapiens, UniProt Q07817)", "sequence (Q07817 1-209)": "as above", "assay": "Yeast surface display binding, soluble Bcl-xL", "conditions": "yeast cells displaying the peptide titrated with soluble Bcl-xL", "procedure,_shortened": "(§1)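 EBY100 yeast displaying the BH3 peptide as Aga2p fusion with C-terminal FLAG tag, incubated with c-myc-tagged pro-survival protein. Expression is read by anti-FLAG/FITC and binding by anti-c-myc/PE. Cells are gated by forward scatter on a FACScan flow cytometer, typically 10,000 events analysed.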"}, "[6]": {"molecular_target": "Mcl-1 (Homo sapiens, UniProt Q07820)", "sequence (Q07820 172-327)": "as the sequence (Q07820 172-327) above", "assay": "Yeast surface display binding, soluble Mcl-1", "conditions": "yeast cells displaying the peptide titrated with soluble Mcl-1", "procedure,_shortened": "as §1"}, "[7]": {"molecular_target": "T1, human Bcl-w (residues 1-164), c-myc tagged (human), Q92843", "T1 chain": "B1 chain", "assay": "SEC", "conditions": "remark: other sources report otherwise"}},
  "data": [
    {"molecule": "CC[C@H](C)[C@H](NC(=O)[C@H](CCCNC(=N)N)NC(=O)[C@H](CCCNC(=N)N)NC(=O)[C@H](CC(C)C)NC(=O)[C@H](CCC(=O)O)NC(=O)[C@H](CCC(N)=O)NC(=O)[C@H](C)NC(=O)[C@@H](NC(=O)[C@H](Cc1c[nH]c2ccccc12)NC(=O)[C@@H](NC(=O)[C@H](CCC(=O)O)NC(=O)[C@@H]1CCCN1C(=O)[C@H](CCCNC(=N)N)NC(C)=O)[C@@H](C)CC)[C@@H](C)CC)C(=O)NCC(=O)N[C@@H](CC(=O)O)C(=O)N[C@@H](CCC(=O)O)C(=O)N[C@H](C(=O)N[C@@H](CC(N)=O)C(=O)N[C@@H](C)C(=O)N[C@@H](Cc1ccc(O)cc1)C(=O)N[C@@H](Cc1ccc(O)cc1)C(=O)N[C@@H](C)C(=O)N[C@@H](CCCNC(=N)N)C(N)=O)C(C)C", "note": "[Phe4aVal mutation in Bim-BH3]", "values": [
      {"measurement": "reduction of affinity for Bcl-xL relative to Bim-BH3", "setting": "[1]", "result": "~30", "unit": "fold"},
      {"measurement": "increase of affinity for Mcl-1 relative to Bim-BH3", "setting": "[2]", "result": "more than 10 fold"}
    ]},
    {"molecule": "Bim-BH3 with a Phe4aVal mutation (synthetic peptide)", "values": [
      {"measurement": "Ki", "setting": "[3]", "result": "< 0.1", "unit": "nM"},
      {"measurement": "Ki", "setting": "[4]", "result": 30, "unit": "nM"}
    ]},
    {"molecule": "Bim-BH3: peptide derived from the BH3 region of human Bim; N-acetylated, C-amidated 23-mer in solution assays", "values": [
      {"measurement": "dissociation constant, yeast-displayed peptide, Bcl-xL", "setting": "[5]", "result": "low nanomolar range"},
      {"measurement": "dissociation constant, yeast-displayed peptide, Mcl-1", "setting": "[6]", "result": "low nanomolar range"}
    ]},
    {"molecule": "unlabeled Bim-BH3 peptide (23-residue synthetic peptide)", "values": [
      {"measurement": "Ki", "setting": "[3]", "result": 2, "unit": "nM"}
    ]},
    {"molecule": "B1", "values": [
      {"measurement": "oligomeric fraction", "setting": "[7]", "result": 58, "unit": "%"}
    ]}
  ]
}
